Columns and labels:
[1] = Tmax in HIV-seronegative healthy volunteers at 400 mg, po administered as single dose by LC-MS/MS; assay type: ADME, organism-based; details: human, in vivo
How it was run: (§1)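 Single fasted 400 mg oral dose was given alone or with 30 ml antacid in a crossover design with a 5- to 12-day washout. Fasting continued for 4 h post-dose. Plasma was assayed by LC/MS/MS (LLOQ 5 ng/ml). Cmax, Tmax and 12-h concentration were read visually from the profiles.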

[2] = Tmax in HIV-seronegative healthy volunteers at 400 mg, po administered as single dose by LC-MS/MS in presence of albuminium, magnesium and simethicone-containg antacid; assay type: ADME, organism-based; details: human, in vivo; how it was run: as §1
[3] = Drug level in HIV-seronegative healthy volunteers blood at 400 mg, po administered as single dose after 12 hrs by LC-MS/MS in presence of albuminium, magnesium and simethicone-containg antacid; assay type: ADME, organism-based; details: human, read-out: Drug uptake; how it was run: as §1
[4] = Drug level in HIV-seronegative healthy volunteers blood at 400 mg, po administered as single dose after 12 hrs by LC-MS/MS; assay type: ADME, organism-based; details: human, read-out: Drug uptake; how it was run: as §1
[5] = Cmax in HIV-seronegative healthy volunteers at 400 mg, po administered as single dose by LC-MS/MS in presence of albuminium, magnesium and simethicone-containg antacid; assay type: ADME, organism-based; parameters: dose 400 mg, route oral; details: human, in vivo; how it was run: as §1
[6] = AUC (0 to infinity) in HIV-seronegative healthy volunteers at 400 mg, po administered as single dose by LC-MS/MS in presence of albuminium, magnesium and simethicone-containg antacid; assay type: ADME, organism-based; parameters: dose 400 mg, time infinity, route oral; details: human, plasma
How it was run: (§2)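 Randomized crossover in HIV-seronegative volunteers: after an 8-h overnight fast, a single observed oral 400 mg dose was given alone or with 30 ml aluminium/magnesium/simethicone antacid, with a 5- to 12-day washout between visits. Plasma was sampled at 0.5–48 h and assayed by LC/MS/MS (13C6 internal standard, linear 5–10,000 ng/ml). Noncompartmental AUC was computed by the linear-log trapezoidal rule and reported as a geometric mean.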

[7] = Cmax in HIV-seronegative healthy volunteers at 400 mg, po administered as single dose by LC-MS/MS; assay type: ADME, organism-based; parameters: dose 400 mg, route oral; details: human, in vivo; how it was run: as §1
[8] = AUC (0 to infinity) in HIV-seronegative healthy volunteers at 400 mg, po administered as single dose by LC-MS/MS; assay type: ADME, organism-based; parameters: dose 400 mg, route oral, time infinity; details: human, plasma; how it was run: as §2
[9] = AUC (0 to 12 hrs) in HIV-seronegative healthy volunteers at 400 mg, po administered as single dose by LC-MS/MS in presence of albuminium, magnesium and simethicone-containg antacid; assay type: ADME, organism-based; parameters: dose 400 mg, time < 12 hr, route oral; details: human, plasma; how it was run: as §2
[10] = AUC (0 to 12 hrs) in HIV-seronegative healthy volunteers at 400 mg, po administered as single dose by LC-MS/MS; assay type: ADME, organism-based; parameters: dose 400 mg, time < 12 hr, route oral; details: human, plasma; how it was run: as §2
Homo sapiens [11] = experiment: Ratio of AUC (0 to 12 hrs) in HIV-seronegative healthy volunteers at 400 mg, po administered as single dose in presence of albuminium, magnesium and simethicone-containg antacid to AUC (0 to 12 hrs) in HIV-seronegative healthy volunteers at 400 mg, po administered as single dose; assay type: ADME, organism-based; details: in vivo
How it was run: (§3)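 Randomized crossover in HIV-seronegative volunteers: after an 8-h fast, a single oral 400 mg RAL dose was given with or without 30 ml antacid (2.7 g Mg hydroxide, 3 g Al hydroxide gel, 240 mg simethicone), with a 5–12 day washout. Plasma was sampled 0.5–48 h and assayed by LC/MS/MS (LLOQ 5 ng/ml). Noncompartmental analysis; log-transformed geometric mean ratios with 90% CI; paired t tests.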

Homo sapiens [12] = experiment: Ratio of AUC (0 to infinity) in HIV-seronegative healthy volunteers at 400 mg, po administered as single dose in presence of albuminium, magnesium and simethicone-containg antacid to AUC (0 to 12 hrs) in HIV-seronegative healthy volunteers at 400 mg, po administered as single dose; assay type: ADME, organism-based; details: in vivo; how it was run: as §3
Homo sapiens [13] = experiment: (§4) Ratio of Cmax in HIV-seronegative healthy volunteers at 400 mg, po administered as single dose in presence of albuminium, magnesium and simethicone-containg antacid to Cmax in HIV-seronegative healthy volunteers at 400 mg, po administered as single dose; assay type: ADME, organism-based; details: in vivo; how it was run: as §3
Blood = experiment: as §4, with “drug level” for “Cmax”, “volunteers blood” for “volunteers”, “mg after 12 hrs,” for “mg,”; assay type: ADME, organism-based; details: human, in vivo; how it was run: as §3
Homo sapiens [14] = experiment: Toxicity in HIV-seronegative healthy volunteers assessed as occurrence of mild headache at 400 mg, po administered as single dose; assay type: organism-based; details: in vivo
How it was run: (§5)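 Clinical adverse events were assessed during the two 12-h pharmacokinetic visits and at 24 and 48 h after a single oral 400 mg dose, given with or without 30 ml antacid. Events were graded with the 2004 Division of AIDS toxicity tables. Laboratory tests were run at screening and at 24 h post-dose.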

Homo sapiens [15] = experiment: Toxicity in HIV-seronegative healthy volunteers assessed as occurrence of mild headache at 400 mg, po administered as single dose in presence of 30 ml albuminium, magnesium and simethicone-containg antacid; assay type: organism-based; details: in vivo; how it was run: as §5
Homo sapiens [16] = experiment: Ratio of AUC (0 to infinity) in HIV-infected patients at 400 mg, po treated after 2 hrs administration of 20 mg proton pump inhibitor omeprazole to AUC (0 to infinity) in HIV-infected patients at 400 mg, po; assay type: ADME, organism-based; details: in vivo
Homo sapiens [17] = experiment: Ratio of Cmax in HIV-infected patients at 400 mg, po treated after 2 hrs administration of 20 mg proton pump inhibitor omeprazole to Cmax in HIV-infected patients at 400 mg, po; assay type: ADME, organism-based; details: in vivo
Homo sapiens [18] = experiment: Ratio of drug level in HIV-infected patients at 400 mg, po treated after 2 hrs administration of 20 mg proton pump inhibitor omeprazole after 12 hrs to drug level in HIV-infected patients at 400 mg, po after 12 hrs; assay type: ADME, organism-based; details: in vivo
[19] = Terminal half life in human at 400 mg BID; assay type: ADME, organism-based; details: in vivo, read-out: beta t1/2 (converted)
[20] = Primary phase half life in human at 400 mg BID; assay type: ADME, organism-based; details: in vivo, read-out: alphat1/2 (converted)

Tmax [1]: 3 h
Tmax [2]: 1 h
concentration at 12 h [3]: 13 ng/mL
concentration at 12 h [4]: 37 ng/mL
Cmax [5]: 1440 ng/mL
AUC(0-inf) [6]: 3420 ng·h/mL
Cmax [7]: 945 ng/mL
AUC(0-inf) [8]: 3540 ng·h/mL
AUC(0-t) at 12 h [9]: 3300 ng·h/mL
AUC(0-t) at 12 h [10]: 3040 ng·h/mL
Ratio (Homo sapiens [11]): 1.08
Ratio (Homo sapiens [12]): 0.96
Ratio (Homo sapiens [13]): 1.53
Ratio (Blood): 0.33
Ratio (Homo sapiens [16]): 3
Ratio (Homo sapiens [17]): 4
Ratio (Homo sapiens [18]): 1.5
half-life [19]: 540 min
half-life [20]: 60 min
SMILES: Cc1nnc(C(=O)NC(C)(C)c2nc(C(=O)NCc3ccc(F)cc3)c(O)c(=O)n2C)o1 [RALTEGRAVIR]
Activity (Homo sapiens [14]): 25%
Activity (Homo sapiens [15]): 42%
